Data set [1] can be described thus: Clearance in Sprague-Dawley rat at 10 mg/kg, po and 2 mg/kg, iv. It counts as ADME, organism-based. The note with it: in vivo. Summed up:
(§1)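 Sprague-Dawley rats, n = 3, dosed orally at 10 mg/kg and iv at 2 mg/kg. F% from oral versus iv exposure; half-life in hours, clearance in mL/min/kg.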

The target in data set [2] is T1, B1 bradykinin receptor (Homo sapiens, UniProt P46663).
T1 sequence (P46663 whole entry): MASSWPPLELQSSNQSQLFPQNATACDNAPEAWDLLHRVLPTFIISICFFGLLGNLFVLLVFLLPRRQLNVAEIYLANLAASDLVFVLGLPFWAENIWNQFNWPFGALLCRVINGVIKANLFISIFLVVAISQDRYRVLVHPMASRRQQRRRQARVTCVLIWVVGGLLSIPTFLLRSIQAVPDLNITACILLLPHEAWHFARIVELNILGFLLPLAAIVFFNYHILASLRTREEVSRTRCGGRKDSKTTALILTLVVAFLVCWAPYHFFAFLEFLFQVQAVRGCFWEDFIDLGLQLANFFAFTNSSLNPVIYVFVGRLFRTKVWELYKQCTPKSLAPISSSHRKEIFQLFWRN
In words: Displacement of [3H]des-Arg10 Leu9 kallidin from human bradykinin B1 receptor expressed in CHO cells. Type of data set: cell-based. Put shortly: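 Membranes from CHO cells stably expressing human B1, used at 0.2 mg/mL protein in pH 7.4 HEPES/NaCl/KCl buffer with 100 nM enalaprilat, 140 µg/mL bacitracin and 0.1% BSA. Radioligand 0.2 nM [3H]des-arg10 leu9 kallidin, 2% DMSO final, incubated 60 min at 22 °C, then filtered and counted. Nonspecific binding defined with 1 µM des-arg10 kallidin. Ki values, at least two experiments averaged.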
(Displacement assays read how much labelled ligand stays bound in the presence of the test substance.)

The nature of data set [3]: Half life in Sprague-Dawley rat at 10 mg/kg, po and 2 mg/kg, iv. Type of data set: ADME, organism-based. The following applies: in vivo. Summed up: as §1
Data set [4] can be described thus: Oral bioavailability in Sprague-Dawley rat at 10 mg/kg, po and 2 mg/kg, iv. It counts as ADME, organism-based. The note with it: in vivo. Summed up:
as §1

The subject of data set [5] is LLC-PK1. In words: Ratio of transport from basolateral to apical over apical to basolateral in LLC-PK1 cells expressing human MDR1. It counts as ADME, cell-based, Sus scrofa. The following applies: pig. Put shortly:
(§2)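 LLC-PK1 cells expressing human MDR1, grown in M199 with 10% FBS on 96-well filters and used on day 4. Equilibrated 30 min in HBSS with 1 mM HEPES, then test compound at 5 µM. 1 µM verapamil served as P-gp substrate control. Transport in both directions measured in triplicate by LC/MS/MS or scintillation.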

A further data set relates to human MDR1 (P-gp). In words: (§3) Apparent permeability in LLC-PK1 cells expressing human MDR1. Type of data set: ADME, cell-based, Sus scrofa. The note with it: pig, LLC-PK1. Put shortly:
as §2

The test system of data set [6] is LLC-PK1. The data set is described as §3. It counts as ADME, cell-based, Sus scrofa. The following applies: pig, llc-pk1. Summed up:
as §2

The target of data set [7] is T2, B1 bradykinin receptor (Homo sapiens) (UniProt P46663).
T2 sequence (whole entry): T1 sequence (P46663 whole entry)
In words: Reversal of complete Freund's adjuvant-induced hyperalgesia in orally dosed hB1 knock-in-mouse. Type of data set: functional, organism-based. Put shortly:
(§4)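 Humanized B1 knock-in mice and wild-type mice, 8-13 weeks old. Injected intraplantar with 30 µL of 50% CFA; 24 h later tested for von Frey tactile threshold (Dixon up-down). Then dosed po at 6, 20 or 60 mg/kg or vehicle (0.5% methylcellulose with 10 mg/mL malic acid, pH 4, 10 mL/kg). Paw withdrawal threshold read at 60 min. Two-way repeated-measures ANOVA with Tukey test.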

Data set [8] relates to Mus musculus. In words: Effect on complete Freund's adjuvant-induced hypersensitivity in mouse at 6 mg/kg, po. It counts as functional, organism-based. Also noted: dose 6 mg/kg. Summed up: as §4
Data set [9] in a line: Ratio of drug level in brain against plasma in African green monkey at 2 mg/kg, iv. The note with it: read-out: BPR.
Data set [10] deals with T1, B1 bradykinin receptor. In words: Plasma concentration in hB1 knock-in-mouse at 60 mg/kg, po after 1 hr. Type of data set: ADME, organism-based. Details: dose 60 mg/kg, route oral. Put shortly:
(§5)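 hB1 knock-in mice with CFA paw inflammation, dosed po at 6, 20 or 60 mg/kg in 0.5% methylcellulose with 10 mg/mL malic acid, pH 4. Plasma collected 60 min after dosing, following behavioural testing.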

Data set [11] in a line: Oral bioavailability in Mongrel dog at 3 mg/kg, po and 1 mg/kg, iv. It counts as ADME, organism-based, Canis lupus familiaris. The following applies: in vivo. Summed up: (§6)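 Mongrel dogs, n = 2, dosed orally at 3 mg/kg and iv at 1 mg/kg. F%, half-life in hours, clearance in mL/min/kg.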
A further data set has as its system Rhesus monkey. In words: Antidepressor effect in iv dosed rhesus monkey measured as blockade of DAK-induced blood pressure response. Type of data set: functional, Macaca mulatta. Summed up:
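Conscious rhesus monkeys primed with LPS 20 µg/kg iv and given 2 h equilibration. Baseline depressor response to des-Arg10-kallidin 0.3 µg/kg iv measured twice. Antagonist given as rising iv bolus doses of 3, 10, 30 and 100 µg/kg, each 5 min before a DAK challenge, with the fall in mean arterial pressure recorded. Plasma sampled 2 min after each dose. Crossover against vehicle, n = 3.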

Data set [12] concerns Liver microsomes. In words: Stability in rat liver microsomes. It counts as ADME, Microsome.
The test system of data set [13] is Liver microsomes. The data set can be described thus: Stability in human liver microsomes. Type of data set: ADME, Microsome.
Data set [14] can be described thus: Oral bioavailability in rhesus monkey at 3 mg/kg, po and 1 mg/kg, iv. Type of data set: ADME, organism-based, Macaca mulatta. The following applies: in vivo. Summed up: (§7)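 Rhesus monkeys, n = 2, dosed orally at 3 mg/kg and iv at 1 mg/kg. F%, half-life in hours, clearance in mL/min/kg.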
Data set [15] concerns Mus musculus. In words: Effect on complete Freund's adjuvant-induced hypersensitivity in mouse at 60 mg/kg, po. It counts as functional, organism-based. Details: dose 60 mg/kg. Summed up: as §4
In data set [16] the test system is Mus musculus. In words: Effect on complete Freund's adjuvant-induced hypersensitivity in mouse at 20 mg/kg, po. It counts as functional, organism-based. Details: dose 20 mg/kg. Put shortly: as §4
Data set [17] is described as follows: Stability in monkey liver microsomes. Type of data set: ADME, Macaca mulatta, Microsome. The note with it: rhesus monkey. A general note: Liver microsomes are a subcellular fraction often used to study metabolism.
Data set [18] in a line: Clearance in Mongrel dog at 3 mg/kg, po and 1 mg/kg, iv. It counts as ADME, organism-based, Canis lupus familiaris. The following applies: in vivo. Put shortly:
as §6

Data set [19] deals with T1, B1 bradykinin receptor. In words: Plasma concentration in hB1 knock-in-mouse at 20 mg/kg, po after 1 hr. Type of data set: ADME, organism-based. Details: dose 20 mg/kg, route oral. Summed up: as §5
The nature of data set [20]: Stability in rat hepatocytes. Type of data set: ADME, cell-based, Hepatocyte.
Data set [21] in a line: Half life in Mongrel dog at 3 mg/kg, po and 1 mg/kg, iv. Type of data set: ADME, organism-based, Canis lupus familiaris. The note with it: in vivo. Put shortly:
as §6

The nature of data set [22]: Stability in dog liver microsomes. Type of data set: ADME, Canis lupus familiaris, Microsome.
A short description of data set [23]: Clearance in rhesus monkey at 3 mg/kg, po and 1 mg/kg, iv. It counts as ADME, organism-based, Macaca mulatta. The note with it: in vivo. Summed up:
as §7

Data set [24] is described as follows: Stability in monkey hepatocytes. The following applies: rhesus monkey. Type of data set: ADME, cell-based, Macaca mulatta, Hepatocyte.
Data set [25] is described as follows: Half life in rhesus monkey at 3 mg/kg, po and 1 mg/kg, iv. The note with it: in vivo. It counts as ADME, organism-based, Macaca mulatta. Summed up:
as §7

Data set [26] is described as follows: Stability in human hepatocytes. It counts as ADME, cell-based, Hepatocyte.
The target of data set [27] is T1, B1 bradykinin receptor. In words: Plasma concentration in hB1 knock-in-mouse at 6 mg/kg, po after 1 hr. It counts as ADME, organism-based. Details: dose 6 mg/kg, route oral. Put shortly:
as §5

Several values for one entry are separate records, joined by “and”; a condition that tells them apart may be missing. Equal values may be shown once. Activity calls are given as the source filed them.

The molecule `COC(=O)c1c(F)cccc1-c1ccc([C@@H](C)NC(=O)C2(NC(=O)C(F)(F)C(F)(F)F)CC2)c(F)c1` had a clearance in data set [1] of 27 mL/min/kg. Also, the Ki on B1 bradykinin receptor [2] was 1.6 nM and 0.68 nM. This molecule also had a half-life in [3] of 0.34 h. The molecule also yielded a bioavailability in data set [4] of 44%. Besides, the Ratio with LLC-PK1 [5] was 1.4 and 3.7. In addition, the Papp with human MDR1 (P-gp) was found to be 31 ×10⁻⁶ cm/s; with LLC-PK1 [6], 28 ×10⁻⁶ cm/s.
As to `COC(=O)c1c(Cl)cccc1-c1ccc([C@@H](C)NC(=O)C2(NC(=O)C(F)(F)F)CC2)c(F)c1` [MK0686], in [7], the median effective dose (ED50) came out at 9.76 mg/kg. In addition, the result in the data set on Mus musculus [8], in the data set on Mus musculus [15] and in the data set with Mus musculus [16] was inactive. For the same molecule, in data set [9], the Kp is 0.4. Besides, the clearance in data set [1] worked out at 40 mL/min/kg; in data set [18], 9 mL/min/kg; in data set [23], 13 mL/min/kg. For the same molecule, the concentration at 1 h at B1 bradykinin receptor [10] came to 5 µM; at B1 bradykinin receptor [19], 3.5 µM; on B1 bradykinin receptor [27] it was 1 µM. Moreover, the bioavailability in data set [11] worked out at 33%; in data set [4], 34%; in data set [14], 31%. Also, the half-life was 0.4 h in data set [3], 1.8 h in data set [21] and 1.7 h in data set [25]. Also, in the data set with Rhesus monkey, the AD90 came to 0.047 mg/kg. In addition, the Stability result (in the data set on Liver microsomes [12]; in the data set on Liver microsomes [13]; in [17]; in data set [20]; in data set [22]; in [24]) was “Stable” each time. Also, the Stability entry in [26] is reported as “Stable”.

For orientation: Ki means a dissociation constant, usually derived from enzyme kinetics or from competition with a known ligand. In general, half-life refers to how long it takes for the measured level to halve. The bioavailability is the share of a dose that reaches the circulation, judged against a reference dose that is usually intravenous. As a reminder, the Papp is a coefficient for how fast a substance crosses the barrier. One may read the ED50 as the dose that gives a 50% effect, or the effect in half of the subjects.

Values taken from ChEMBL document CHEMBL1139836, “Development of orally bioavailable and CNS penetrant biphenylaminocyclopropane carboxamide bradykinin B1 receptor antagonists” (J Med Chem, 2007).
